Measurements: PubChem BioAssay AID821 (SRMLSC, 2007)
Activity calls are given as the source filed them.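 How the source made its calls: active means compounds whose fitted half-maximal concentration for reducing fibroblast viability is 100 µM or lower; inactive means the rest.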

Test: inhibition of LL 47 lung fibroblast growth, concentration-response curve, selectivity screen for endothelial cell growth inhibitor project, cellular system, ATP luminescence readout (AID 821);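 further: 100% = median of untreated cell-only wells and 0% = no luminescence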
Details: LL 47 lung fibroblast viability, ATP luminescence; at 20 µM (top of the series)
How it was run: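 Assay system: LL 47 human lung fibroblasts; Compound: dose series 0.039–20 µM final, 0.2% DMSO; Schedule: 72 h compound treatment at 37 °C after overnight attachment; Technique: CellTiter-Glo luminescence; Evaluation: percent viability relative to untreated wells, EC50 via 4-parameter fit.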

## CC1=C(C(=O)OC2CCCCCCC2)C(c2cc3c(cc2Br)OCO3)CC(=O)N1 (stereo not given)
  viability: 82.2% (inactive)

## COc1ccc2[nH]cc(C(=O)CN3CCN(C4CCCCC4)CC3)c2c1
  viability: 103% (inactive)

## CCOc1ccc(NC(=S)Nc2ccc(C)c([N+](=O)[O-])c2)cc1
  viability: 121% (inactive)

## CCOC(=O)N1CCN(c2ncnc3c2oc2nc(C(C)C)c4c(c23)CCC4)CC1
  viability: 108% (inactive)

## CC(=O)Nc1ccc(S(=O)(=O)NC2=C(N3CCN(Cc4ccccc4)CC3)C(=O)c3ccccc3C2=O)cc1
  viability: 89.8% (inactive)

## COc1cccc(-c2cc(C(=O)Nc3cc(C)n(Cc4ccc(Cl)cc4)n3)no2)c1
  viability: 92% (inactive)

## Cc1cccnc1Nc1nc(-c2ccc(O)cc2O)cs1
  viability: 94.8% (inactive)

## Cc1cccc(NC(=O)c2sc3nc4c(c(-c5cccs5)c3c2N)CN(C)CC4)c1
  viability: 86.7% (inactive)

## Cc1ccc(-n2nnnc2SCC(=O)Nc2ccc3c(c2)COC3=O)cc1C
  viability: 94.5% (inactive)

## Cc1ccc(-c2nc3cccnc3o2)cc1NC(=O)COc1ccc(C(C)(C)C)cc1
  viability: 99.4% (inactive)

## Cc1cc(C)c2c(c1)SC1=NC(c3ccccc3)(C(F)(F)F)NC(=O)N12 (stereo not given)
  viability: 102% (inactive)

## Cc1ccc(S(=O)(=O)c2c(C)nn(C(C)(C)C)c2OC(=O)c2ccc(Br)o2)cc1
  viability: 103% (inactive)

## COc1ccc(CNC(=O)C(C#N)c2nc3ccccc3nc2N2CCN(C)CC2)cc1 (stereo not given)
  viability: 97.9% (inactive)

## CC1CC(C)(C)CC2(C1)NC(=S)N(c1ccccc1)N2 (stereo not given)
  viability: 109% (inactive)

## Cc1cccc(-c2nc(CN3CCCC(C(=O)NC4CCC(C)CC4)C3)c(C)o2)c1 (stereo not given)
  viability: 85.4% (inactive)

## CC(/C=N/n1cnnc1)=C\c1ccccc1
  viability: 109% (inactive)

## NC(=O)Cc1c[nH]c2cccc(O)c12
  viability: 111% (inactive)

## O=c1[nH]c(=O)n(Cc2ccccc2)c2nc(-c3ccco3)cc(C(F)(F)F)c12
  viability: 81% (inactive)

## CCCCC(=O)Nc1ccc(C(=O)Nc2ccc(S(=O)(=O)N3CCCC3)cc2)cc1
  viability: 104% (inactive)

## COCCn1c(SCC(=O)Nc2ccc(NC(=O)c3ccco3)c(OC)c2)nc2ccccc2c1=O
  viability: 99.1% (inactive)

## Cc1cc(NC(=O)CSc2nc(C(C)C)nc3sc4c(c23)CCCC4)no1
  viability: 93.6% (inactive)

## CC(C(=O)N1CCOCC1)N1C(=O)c2ccccc2C1=O (stereo not given)
  viability: 117% (inactive)

## CCC(C)NC(=O)c1c(N)n(/N=C/c2cccnc2)c2nc3ccccc3nc12 (stereo not given)
  viability: 104% (inactive)

## CCOc1cc(N2CCOCC2)c(OCC)cc1NC(=O)COc1ncnc2ccc(Br)cc12
  viability: 100% (inactive)

## CCN(CC(O)Cn1c2ccccc2c2ccccc21)S(=O)(=O)c1ccc(C)cc1 (stereo not given)
  viability: 96.4% (inactive)

## CCOC(=O)N1CCc2c(sc(NC(=O)c3ccc(S(=O)(=O)N4CCCC4)cc3)c2C#N)C1
  viability: 81.6% (inactive)

## CCOc1ccc(NS(=O)(=O)c2ccc(OCC(=O)NCCCOC)cc2)cc1
  viability: 93.1% (inactive)

## Cc1ccccc1NC(=O)CSC(N)=O
  viability: 110% (inactive)

## COc1ccc(Cl)cc1N1CCN(CCNC(=O)Nc2ccccc2C)CC1
  viability: 101% (inactive)

## O=C1CCCc2c1[nH]c1ccc(Br)cc21
  viability: 107% (inactive)

## C=CCn1c(SCC(=O)NC(=O)NCc2ccco2)nc2sc(CC)cc2c1=O
  viability: 87.4% (inactive)

## Cc1cccc(C)c1N1CCN(c2ccc3nnc(C(F)(F)F)n3n2)CC1
  viability: 81.7% (inactive)

## Cc1nn(C)c(C)c1NC(=O)CSc1nc(C2CC2)nc2c1cnn2-c1ccccc1
  viability: 108% (inactive)

## O=C1CSC(c2ccccn2)N1Cc1cn2ccccc2n1 (stereo not given)
  viability: 99.9% (inactive)

## O=S1(=O)c2ccccc2N=NN1Cc1cc(Cl)cc(Cl)c1
  viability: 84.5% (inactive)

## Cc1cc2nc(C3CCN(CC4COc5ccccc5O4)CC3)[nH]c2cc1C (stereo not given)
  viability: 88.5% (inactive)

## Cc1ccc(-n2c(SCC(=O)Nc3nccs3)nc3c(c2=O)SCC3)cc1
  viability: 107% (inactive)

## Cc1ccc2[nH]c3c(N4CCN(Cc5ccccc5)CC4)ncnc3c2c1
  viability: 88.2% (inactive)

## COc1ccccc1NC(=O)CC1C(=O)NCCN1C(=O)Nc1ccc(Cl)c(Cl)c1 (stereo not given)
  viability: 82.4% (inactive)

## CCCSc1nc2c(cnn2-c2ccc(C)cc2)c(=O)[nH]1
  viability: 93.1% (inactive)

## CC(C)OC(=O)NCCOC(=O)Nc1cccc(Cl)c1
  viability: 103% (inactive)

## O=C(CSc1nnc(-c2cccs2)n1-c1ccccc1)Nc1ccccc1
  viability: 90.4% (inactive)

## COC(=O)c1cc(NC(=O)c2c(Cl)nc3sccn23)cc(C(=O)OC)c1
  viability: 91.8% (inactive)

## CSc1nnc2n(-c3ccc(C)cc3)c(=O)c3c4c(sc3n12)COC(C(C)C)C4 (stereo not given)
  viability: 109% (inactive)

## CNC(=O)c1ccc(-c2sc3nc(N4CCOCC4)c4c(c3c2N)CCCC4)o1
  viability: 90.4% (inactive)

## N#Cc1nc(-c2ccc(OCc3ccccc3)cc2)oc1NCCCn1ccnc1
  viability: 92.9% (inactive)

## Cc1sc2nc(SCC(=O)c3cccs3)n(Cc3ccco3)c(=O)c2c1C
  viability: 87% (inactive)

## COCCCNC(=O)c1ccc2c(=O)n(Cc3ccc4c(c3)OCO4)c(=S)[nH]c2c1
  viability: 106% (inactive)

## Cc1cc(S(=O)(=O)N2CCN(Cc3ccc4c(c3)OCO4)CC2)cc(C)c1N1CCCC1=O
  viability: 100% (inactive)

## C/C(=N\O)c1ccc2c3ccccc3n(C)c2c1
  viability: 111% (inactive)

## CC(C)COc1ccc2[nH]c3c(c2c1)CCCC3=O
  viability: 101% (inactive)

## OC(COc1ccc(Cl)c2ccccc12)CN1CCN(c2ccccn2)CC1 (stereo not given)
  viability: 109% (inactive)

## CCOc1c(Br)ccc2c1sc1nc[nH]c(=O)c12
  viability: 102% (inactive)

## CSc1nc2c(cnn2-c2ccc(C)c(C)c2)c(=O)[nH]1
  viability: 93.2% (inactive)

## Cc1cc(NC(=O)COC(=O)C(Nc2ccc(C(F)(F)F)cc2Cl)C(C)C)no1 (stereo not given)
  viability: 90.8% (inactive)

## O=C(COc1ccc(Cl)cc1)Nc1ccccc1C(=O)NCc1ccco1
  viability: 82.7% (inactive)

## Brc1ccccc1OCCCn1cnc2ccccc21
  viability: 111% (inactive)

## CC(C)OCCCN1C(=O)c2[nH]nc(-c3ccccc3O)c2C1c1cccc(Cl)c1 (stereo not given)
  viability: 98.3% (inactive)

## Cc1cc(N2CCCCC2)nc2ccc(NC(=O)c3ccc(Br)o3)cc12
  viability: 94.4% (inactive)

## Cc1cc(C)n(CC(O)Cn2c3ccc(Br)cc3c3cc(Br)ccc32)c(=O)n1 (stereo not given)
  viability: 119% (inactive)

## C/C(CC1CC2=C(CC1(C)C)C(C)(C)CCC2)=N\NC(N)=S (stereo not given)
  viability: 87.7% (inactive)

## c1cc2c3c(cccc3c1)NC1(CCCCCC1)N2
  viability: 86.2% (inactive)

## CC1CCC(C(=O)c2c(O)c3ccccc3oc2=O)CC1 (stereo not given)
  viability: 88.2% (inactive)

## O=C(/C=C/NNC(=O)c1ccccc1)c1ccccc1
  viability: 93.2% (inactive)

## Cn1c(-c2ccc3ccccc3n2)nc2cnccc21
  viability: 93.4% (inactive)

## COc1ccc2nc(NC(=O)CSC3=NCCS3)sc2c1
  viability: 110% (inactive)

## c1ccc2c(c1)oc1c(NCCCN3CCOCC3)ncnc12
  viability: 95.2% (inactive)

## CCCCCCn1c(O)c(C=NC2CCCCC2N)c(=O)[nH]c1=O (stereo not given)
  viability: 113% (inactive)

## Cn1nc(C(C)(C)C)cc1C(=O)NCc1ccc(N2CCCC2=O)cc1
  viability: 107% (inactive)

## O=Cc1ccc(Sc2nnc(-c3ccccc3)o2)c([N+](=O)[O-])c1
  viability: 89.9% (inactive)

## COC(=O)c1sccc1NC(=O)c1ccc2c(c1)OCO2
  viability: 103% (inactive)

## CCCCCCn1c(C)nc2c(c1=O)c1nc3ccccc3nc1n2/N=C/c1ccco1
  viability: 111% (inactive)

## O=C(Nc1ccc(OC(F)F)c(Cl)c1)Nc1ccc2c(c1)OCO2
  viability: 109% (inactive)

## COc1cc2c(N3CCOCC3)cc(O)c(CC(=O)Nc3ccccc3)c2cc1OC
  viability: 95.9% (inactive)

## CNC(=O)Cn1c(=O)n(C)c2ccccc21
  viability: 107% (inactive)

## Cc1cccc(NC(=O)c2cc(NC(=O)c3ccco3)ccc2N2CCCCC2)c1
  viability: 82.5% (inactive)

## Brc1cccc(-c2nnc3sc(CNC4CCCC4)cn23)c1
  viability: 96.9% (inactive)

## c1ccc(CC2CCN(C3=Nc4cccc5cccc3c45)CC2)cc1
  viability: 80.8% (inactive)

## COc1ccc(C(c2sc3ncnn3c2O)N2CC(C)OC(C)C2)cc1OC (stereo not given)
  viability: 98.1% (inactive)

## N/C(Cc1ccc(Cl)cc1)=N\OC(=O)c1ccc2ccccc2c1
  viability: 91.6% (inactive)

## Cc1ccc(Cn2nc(C)c(NC(=O)c3cc(-c4ccc5c(c4)OCO5)on3)c2C)cc1
  viability: 106% (inactive)

## Cc1ccc(C)c(C(C)NC(=O)C2C3CCC(O3)C2C(=O)O)c1 (stereo not given)
  viability: 94.5% (inactive)

## O=C(CC1SCCNC1=O)Nc1cc(Cl)cc(Cl)c1 (stereo not given)
  viability: 100% (inactive)

## CCCOC(=O)c1ccc(Oc2cn[nH]c2-c2ccc(OC)cc2O)cc1
  viability: 86.6% (inactive)

## C=CCOC(=O)C1=C(C)NC(SCC(=O)Nc2nccs2)=C(C#N)C1c1cccs1 (stereo not given)
  viability: 91.3% (inactive)

## CCCc1nc(SCC(=O)N2CCC(Cc3ccccc3)CC2)c2c(=O)n(C)c(=O)n(C)c2n1
  viability: 106% (inactive)

## N=C1C(c2nc(-c3ccc(Cl)cc3)cs2)=C(O)CN1CCCN1CCOCC1
  viability: 118% (inactive)

## CCCc1ccc(Oc2c(-c3ccc(O)c(C)c3O)n[nH]c2C)cc1
  viability: 97.3% (inactive)

## CC(C)(C)C1CC=C2C(C#N)=C(N)C(C#N)(C#N)C(c3cccs3)C2C1 (stereo not given)
  viability: 94.4% (inactive)

## COc1cccc2c(C)nc(Nc3nc(CSc4nnc(C)s4)cc(=O)[nH]3)nc12
  viability: 117% (inactive)

## Cc1nc2ccccc2n1CCc1nc2c3ccccc3nc(SCC(=O)NCc3ccco3)n2n1
  viability: 101% (inactive)

## OC1(Cc2ccn[nH]2)CCCCC1
  viability: 105% (inactive)

## c1ccc(-c2nccc(-c3ccc(-n4cnc5ccccc54)cc3)n2)cc1
  viability: 115% (inactive)

## CC1(C)CSC(=S)N1S(=O)(=O)c1ccccc1
  viability: 115% (inactive)

## CCCCC(=O)O[C@H]1CC[C@H]2[C@@H]3CCc4cc(O)ccc4[C@H]3CC[C@]12C
  viability: 84% (inactive)
